From ChEMBL document CHEMBL1143758, “Antitumor studies. part 3: design, synthesis, antitumor activity, and molecular docking study of novel 2-methylthio-, 2-amino-, and 2-(N-substituted amino)-10-alkyl-2-deoxo-5-deazaflavins” (Bioorg Med Chem, 2007) come the findings set out here.

Assay [1] concerns KB. As to the kind of experiment: Antitumor activity against human KB cells by modified MTT assay. The assay is classed as functional, cell-based.
For assay [2], the system named is CCRF-HSB-2. As to the kind of experiment: Antitumor activity against human CCRF-HSB2 cells by modified MTT assay. The assay is classed as functional, cell-based. (In general: Formazan colour is commonly taken as a measure of viable cells.)
Assay [3] concerns Human alphaherpesvirus 1. Nature of the assay: Antiviral activity against HSV1 in HELF cells assessed as reduction of virus plaque formation. The assay is classed as functional. The conditions noted are these: Human alphaherpesvirus 1, HELF; read-out: ED50 (the source's name). In outline: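 In vitro plaque-reduction test against HSV-1, run with an acyclovir positive control. The value is reported as ED50, the minimum concentration that reduces virus plaque formation by 50%.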

≈ marks a conversion by molar mass, not a printed value. Bounds are passed on as bounds.

For the molecule `Cc1ccc2c(c1)cc1c(=O)nc(N)nc-1n2C`, the half-maximal inhibitory concentration (IC50) (commonly the midpoint of a concentration-inhibition curve) is 44.5 µg/mL (≈ 185 µM) in assay [1] and 14.3 µg/mL (≈ 59.5 µM) in assay [2].
Taken in the same sequence, the figures for `Cc1cc2cc3c(=O)nc(N4CCOCC4)nc-3n(C)c2cc1C` were 8.8 µg/mL (≈ 27.1 µM) and 6 µg/mL (≈ 18.5 µM).
As to `CSc1nc2n(C)c3ccccc3cc-2c(=O)n1`, the results for the IC50 in assay [1] and in assay [2] were 1.97 µg/mL (≈ 7.66 µM) and 1.91 µg/mL (≈ 7.42 µM), respectively. The EC50 in assay [3] worked out at 0.8 µg/mL (≈ 3.11 µM).
For the molecule `CCn1c2nc(N(C)C)nc(=O)c-2cc2ccccc21`, the IC50 in assay [1] turned out to be 3.96 µg/mL (≈ 14.8 µM); in assay [2], 1.96 µg/mL (≈ 7.3 µM).
For `COc1ccc(OC)c2c1cc1c(=O)nc(SC)nc-1n2C`, the IC50 in assay [1] was determined as 8.75 µg/mL (≈ 27.6 µM); in assay [2], 4.84 µg/mL (≈ 15.3 µM). Also, the EC50 in assay [3] is 20 µg/mL (≈ 63 µM).
With `CSc1nc2n(C)c3c(C)cccc3cc-2c(=O)n1`, the IC50 in assay [1] came out at 12 µg/mL (≈ 44.2 µM); in assay [2], 15.3 µg/mL (≈ 56.4 µM).
With `CN(C)c1nc2n(C)c3ccc(Cl)cc3cc-2c(=O)n1`, the IC50 in assay [1] turned out to be 58.5 µg/mL (≈ 203 µM); in assay [2], 46.4 µg/mL (≈ 161 µM).
On to `CN1CCN(c2nc3n(C)c4ccc(Cl)cc4cc-3c(=O)n2)CC1`, for which the IC50 in assay [1] was 16.6 µg/mL (≈ 48.3 µM); in assay [2], 7.4 µg/mL (≈ 21.5 µM).
With `CCCCNc1nc2n(C)c3ccccc3cc-2c(=O)n1`, the IC50 in assay [1] was determined as 7.31 µg/mL (≈ 25.9 µM); in assay [2], 6.04 µg/mL (≈ 21.4 µM).
As for `CN(CCO)c1nc2n(C)c3ccccc3cc-2c(=O)n1`, the IC50 was 34.3 µg/mL (≈ 121 µM) in assay [1] and 34.9 µg/mL (≈ 123 µM) in assay [2].
Take `Cn1c2nc(N3CCOCC3)nc(=O)c-2cc2ccccc21`: the 50% inhibitory concentration (IC50) was 68.1 µg/mL (≈ 230 µM) in assay [1] and above 100 µg/mL in assay [2].
For `CN(C)c1nc2n(C)c3ccccc3cc-2c(=O)n1` the same measures were 20.1 µg/mL (≈ 79 µM) and 22.6 µg/mL (≈ 88.9 µM).
With `CN1CCN(c2nc3n(C)c4ccccc4cc-3c(=O)n2)CC1`, the values for the IC50 in assay [1] and in assay [2] were 8.44 µg/mL (≈ 27.3 µM) and 5.9 µg/mL (≈ 19.1 µM), respectively.
Regarding `CCn1c2nc(N(C)CCO)nc(=O)c-2cc2cc(C)ccc21`, the IC50 in assay [1] is 25.1 µg/mL (≈ 80.4 µM); in assay [2] it was 9.5 µg/mL (≈ 30.4 µM).
Taken in the same sequence, the figures for `Cc1ccc2c(c1)cc1c(=O)nc(N3CCCCC3)nc-1n2C` were 32.7 µg/mL (≈ 106 µM) and 25.2 µg/mL (≈ 81.7 µM).
Take `CSc1nc2n(C)c3ccc(C)cc3cc-2c(=O)n1`: the 50% inhibitory concentration (IC50) in assay [1] was found to be 9.27 µg/mL (≈ 34.2 µM); in assay [2], 9.57 µg/mL (≈ 35.3 µM).
Taken in the same sequence, the figures for `COc1ccc2cc3c(=O)nc(SC)nc-3n(C)c2c1` were 7.69 µg/mL (≈ 26.8 µM) and 5.92 µg/mL (≈ 20.6 µM).
Take `CCCCCCCCNc1nc2n(C)c3ccccc3cc-2c(=O)n1`: the results for the IC50 in assay [1] and in assay [2] were 7.9 µg/mL (≈ 23.3 µM) and 8.9 µg/mL (≈ 26.3 µM), respectively.
Regarding `CCn1c2nc(NCCO)nc(=O)c-2cc2ccccc21`, the IC50 was 14 µg/mL (≈ 49.2 µM) in assay [1] and 11.3 µg/mL (≈ 39.7 µM) in assay [2].
In the case of `COc1ccc2c(c1)cc1c(=O)nc(N3CCN(C)CC3)nc-1n2C`, the values for the IC50 in assay [1] and in assay [2] were 27 µg/mL (≈ 79.6 µM) and 12.6 µg/mL (≈ 37.1 µM), respectively.
For `Cc1ccc2c(c1)cc1c(=O)nc(N(C)C)nc-1n2C`, the 50% inhibitory concentration (IC50) in assay [1] amounted to 24.8 µg/mL (≈ 92.4 µM); in assay [2], 16.4 µg/mL (≈ 61.1 µM).
`CCn1c2nc(N)nc(=O)c-2cc2ccccc21`: the half-inhibitory concentration (IC50) in assay [1] turned out to be 1 µg/mL (≈ 4.16 µM); in assay [2] it was 1.64 µg/mL (≈ 6.83 µM). Moreover, the EC50 in assay [3] is 4 µg/mL (≈ 16.6 µM).
Regarding `CCn1c2nc(N(C)CCO)nc(=O)c-2cc2ccccc21`, the IC50 in assay [1] amounted to 23.5 µg/mL (≈ 78.8 µM); in assay [2], 26.3 µg/mL (≈ 88.2 µM).
As for `CSc1nc2n(C)c3cc(C)c(C)cc3cc-2c(=O)n1`, the IC50 worked out at 11.4 µg/mL (≈ 39.9 µM) in assay [1] and 7.06 µg/mL (≈ 24.7 µM) in assay [2].
On to `COc1ccc2c(c1)cc1c(=O)nc(N(C)C)nc-1n2C`, for which the concentration for half-maximal inhibition (IC50) in assay [1] worked out at 23.6 µg/mL (≈ 83 µM); in assay [2], 35.6 µg/mL (≈ 125 µM).
Taken in the same sequence, the figures for `CCn1c2nc(N3CCOCC3)nc(=O)c-2cc2cc(C)ccc21` were 50.8 µg/mL (≈ 157 µM) and 27.7 µg/mL (≈ 85.4 µM).
Regarding `CSc1nc2n(C)c3ccc(Cl)cc3cc-2c(=O)n1`, the values for the IC50 in assay [1] and in assay [2] were 21.5 µg/mL (≈ 73.7 µM) and 9.87 µg/mL (≈ 33.8 µM), respectively.
With `CCn1c2nc(SC)nc(=O)c-2cc2ccccc21`, the results for the concentration for half-maximal inhibition (IC50) in assay [1] and in assay [2] were 5.42 µg/mL (≈ 20 µM) and 7.07 µg/mL (≈ 26.1 µM), respectively. In assay [3], the EC50 is 20 µg/mL (≈ 73.7 µM).
In the case of `COc1ccc2c(c1)cc1c(=O)[nH]c(=O)nc-1n2C`, the 50% inhibitory concentration (IC50) turned out to be 10 µg/mL (≈ 38.9 µM) in assay [1] and 37.1 µg/mL (≈ 144 µM) in assay [2].
As to `Cn1c2nc(N3CCOCC3)nc(=O)c-2cc2cc(Cl)ccc21`, the IC50 in assay [1] was 52.7 µg/mL (≈ 159 µM); in assay [2], 96.1 µg/mL (≈ 291 µM).
`COc1ccc2cc3c(=O)nc(N(C)CCO)nc-3n(C)c2c1`: the half-maximal inhibitory concentration (IC50) in assay [1] is 36 µg/mL (≈ 115 µM); in assay [2], 39 µg/mL (≈ 124 µM).
Regarding `Cn1c2nc(N3CCCCC3)nc(=O)c-2cc2cc(Cl)ccc21`, the IC50 in assay [1] is 82.6 µg/mL (≈ 251 µM); in assay [2] it was 69.4 µg/mL (≈ 211 µM).
`CCn1c2nc(SC)nc(=O)c-2cc2cc(C)ccc21`: the IC50 was 1.73 µg/mL (≈ 6.06 µM) in assay [1] and 1.82 µg/mL (≈ 6.38 µM) in assay [2]. Further, the EC50 in assay [3] was determined as 4 µg/mL (≈ 14 µM).
Consider `COc1ccc2c(c1)cc1c(=O)nc(N3CCOCC3)nc-1n2C`, for which the results for the IC50 in assay [1] and in assay [2] were 38.3 µg/mL (≈ 117 µM) and 24.5 µg/mL (≈ 75.1 µM), respectively.
Consider `Cn1c2nc(N3CCCCC3)nc(=O)c-2cc2ccccc21`, for which the figures for the IC50 in assay [1] and in assay [2] were 32 µg/mL (≈ 109 µM) and 24.7 µg/mL (≈ 83.9 µM), respectively.
With `Cn1c2nc(N)nc(=O)c-2cc2ccccc21`, the IC50 came to 17.9 µg/mL (≈ 79.1 µM) in assay [1] and 13.7 µg/mL (≈ 60.6 µM) in assay [2].
In the case of `COc1ccc2c(c1)cc1c(=O)nc(SC)nc-1n2C`, the results for the IC50 in assay [1] and in assay [2] were 9.82 µg/mL (≈ 34.2 µM) and 9.27 µg/mL (≈ 32.3 µM), respectively.
